The source of these data is ChEMBL document CHEMBL1140647, “Synthesis and evaluation of potent and selective beta3 adrenergic receptor agonists containing heterobiaryl carboxylic acids” (Bioorg Med Chem Lett, 2007).

For the first experiment, the target named is T1, Beta-1 adrenergic receptor (Homo sapiens, UniProt P08588). Briefly: Agonist activity at human beta-1 adrenergic receptor expressed in CHO cells assessed as cAMP accumulation. Type of experiment: functional, cell-based. An outline of the steps: (§1)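 cAMP accumulation measured in CHO cells expressing the cloned human receptor subtype. Potency given as pEC50; Emax is the fitted maximal response of the concentration-response, expressed as percent of the maximal response to R-(−)-isoproterenol. Values are from n ≥ 3 experiments unless noted (some n = 2), with standard deviation within 10%.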
(Changes in cAMP serve as a functional read-out for many G protein-coupled receptors.)
Target sequence in this assay (P08588 whole entry): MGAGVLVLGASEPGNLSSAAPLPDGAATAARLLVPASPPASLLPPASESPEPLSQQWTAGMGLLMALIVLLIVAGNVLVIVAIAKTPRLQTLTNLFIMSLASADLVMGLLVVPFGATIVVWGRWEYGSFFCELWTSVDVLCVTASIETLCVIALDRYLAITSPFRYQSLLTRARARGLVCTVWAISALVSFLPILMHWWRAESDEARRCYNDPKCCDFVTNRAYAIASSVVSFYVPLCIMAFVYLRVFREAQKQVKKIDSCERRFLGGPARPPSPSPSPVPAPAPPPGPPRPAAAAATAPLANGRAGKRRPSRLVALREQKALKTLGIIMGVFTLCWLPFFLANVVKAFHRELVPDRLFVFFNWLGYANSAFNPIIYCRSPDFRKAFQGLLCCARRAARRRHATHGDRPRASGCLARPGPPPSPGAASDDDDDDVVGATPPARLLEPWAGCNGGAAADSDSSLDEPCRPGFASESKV
For the compound `C[C@H](CNc1ccc(-c2csc(C(=O)O)n2)cc1)NC[C@H](O)c1cccc(Cl)c1`, the EC50 (in general, the concentration at which the effect is half-maximal) was 12 nM.

Consider `C[C@H](CNc1cccc(-c2nc(C(=O)O)co2)c1)NC[C@H](O)c1cccc(Cl)c1`, for which the EC50 was 158 nM.

For the compound `C[C@H](CNc1ccc(-c2nc(C(=O)O)cs2)cc1)NC[C@H](O)c1cccc(Cl)c1`, the concentration for a half-maximal effect (EC50) was 20 nM.

Turning to `C[C@H](CNc1ccc(-c2nc(C(=O)O)co2)cc1)NC[C@H](O)c1cccc(Cl)c1`, the EC50 was 12.6 nM.

As for `C[C@H](CNc1cccc(-c2csc(C(=O)O)n2)c1)NC[C@H](O)c1cccc(Cl)c1`, the EC50 was 100 nM.

Take `C[C@H](CNc1ccc(-c2sccc2C(=O)O)cc1)NC[C@H](O)c1cccc(Cl)c1`: the EC50 was 100 nM.

The next experiment is filed under the species Homo sapiens. Briefly: Selectivity ratio of pEC50 for human beta-3 adrenergic receptor over beta-1 adrenergic receptor. An outline of the steps: (§2)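 Ratio of […]. pEC50 values come from cAMP accumulation in CHO cells expressing cloned human β1, β2 or β3 receptors.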
Consider `C[C@H](CNc1ccc(CC(=O)O)cc1)NC[C@H](O)c1cccc(Cl)c1`, for which the Selectivity ratio stood at 5.

As to `C[C@H](CNc1ccc(-c2csc(C(=O)O)n2)cc1)NC[C@H](O)c1cccc(Cl)c1`, the Selectivity ratio was found to be 8.

As to `C[C@H](CNc1cccc(-c2nc(C(=O)O)co2)c1)NC[C@H](O)c1cccc(Cl)c1`, the Selectivity ratio turned out to be 10.

In the case of `C[C@H](CNc1ccc(-c2nc(C(=O)O)cs2)cc1)NC[C@H](O)c1cccc(Cl)c1`, the Selectivity ratio came to 3.

In the case of `C[C@H](CNc1ccc(CCC(=O)O)cc1)NC[C@H](O)c1cccc(Cl)c1`, the Selectivity ratio was determined as 10.

Regarding `C[C@H](CNc1ccc(-c2nc(C(=O)O)co2)cc1)NC[C@H](O)c1cccc(Cl)c1`, the Selectivity ratio came out at 0.8.

Consider `C[C@H](CNc1cccc(-c2csc(C(=O)O)n2)c1)NC[C@H](O)c1cccc(Cl)c1`, for which the Selectivity ratio was found to be 50.

On to `C[C@H](CNc1ccc(-c2sccc2C(=O)O)cc1)NC[C@H](O)c1cccc(Cl)c1`, for which the Selectivity ratio stood at 250.

A further experiment is filed under the species Homo sapiens. Description: Selectivity ratio of pEC50 for human beta3 adrenergic receptor over beta-2 adrenergic receptor. An outline of the steps:
as §2
As to `C[C@H](CNc1ccc(CC(=O)O)cc1)NC[C@H](O)c1cccc(Cl)c1`, the Selectivity ratio was 3.

`C[C@H](CNc1ccc(-c2csc(C(=O)O)n2)cc1)NC[C@H](O)c1cccc(Cl)c1`: the Selectivity ratio amounted to 32.

On to `C[C@H](CNc1cccc(-c2nc(C(=O)O)co2)c1)NC[C@H](O)c1cccc(Cl)c1`, for which the Selectivity ratio turned out to be 8.

As for `C[C@H](CNc1ccc(-c2nc(C(=O)O)cs2)cc1)NC[C@H](O)c1cccc(Cl)c1`, the Selectivity ratio was 8.

In the case of `C[C@H](CNc1ccc(CCC(=O)O)cc1)NC[C@H](O)c1cccc(Cl)c1`, the Selectivity ratio turned out to be 16.

In the case of `C[C@H](CNc1ccc(-c2nc(C(=O)O)co2)cc1)NC[C@H](O)c1cccc(Cl)c1`, the Selectivity ratio is 6.

Consider `C[C@H](CNc1cccc(-c2csc(C(=O)O)n2)c1)NC[C@H](O)c1cccc(Cl)c1`, for which the Selectivity ratio is 50.

Regarding `C[C@H](CNc1ccc(-c2sccc2C(=O)O)cc1)NC[C@H](O)c1cccc(Cl)c1`, the Selectivity ratio is 1600.

The target of another experiment is T2, Beta-2 adrenergic receptor (Homo sapiens, UniProt P07550). Description: Agonist activity at human beta-2 adrenergic receptor expressed in CHO cells assessed as cAMP accumulation. Type of experiment: functional, cell-based. An outline of the steps: as §1
Target sequence in this assay (P07550 whole entry): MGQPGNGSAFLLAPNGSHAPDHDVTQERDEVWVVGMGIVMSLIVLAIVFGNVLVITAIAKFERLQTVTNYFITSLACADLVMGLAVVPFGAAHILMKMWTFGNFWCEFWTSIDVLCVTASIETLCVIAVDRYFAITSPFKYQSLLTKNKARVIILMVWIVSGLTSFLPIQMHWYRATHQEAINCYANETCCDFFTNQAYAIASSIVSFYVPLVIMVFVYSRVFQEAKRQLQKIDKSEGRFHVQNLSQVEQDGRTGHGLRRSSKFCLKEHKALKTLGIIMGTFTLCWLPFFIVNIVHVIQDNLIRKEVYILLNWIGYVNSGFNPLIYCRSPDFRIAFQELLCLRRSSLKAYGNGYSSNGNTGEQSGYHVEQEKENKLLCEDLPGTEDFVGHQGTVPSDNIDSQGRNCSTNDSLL
As to `C[C@H](CNc1ccc(-c2csc(C(=O)O)n2)cc1)NC[C@H](O)c1cccc(Cl)c1`, the EC50 is 50.1 nM.

Regarding `C[C@H](CNc1cccc(-c2nc(C(=O)O)co2)c1)NC[C@H](O)c1cccc(Cl)c1`, the EC50 was 126 nM.

In the case of `C[C@H](CNc1ccc(-c2nc(C(=O)O)cs2)cc1)NC[C@H](O)c1cccc(Cl)c1`, the EC50 is 50.1 nM.

As to `C[C@H](CNc1ccc(-c2nc(C(=O)O)co2)cc1)NC[C@H](O)c1cccc(Cl)c1`, the half-maximal effective concentration (EC50) was 100 nM.

On to `C[C@H](CNc1cccc(-c2csc(C(=O)O)n2)c1)NC[C@H](O)c1cccc(Cl)c1`, for which the EC50 was 100 nM.

`C[C@H](CNc1ccc(-c2sccc2C(=O)O)cc1)NC[C@H](O)c1cccc(Cl)c1`: the EC50 is 631 nM.

The next experiment has as its target T1, Beta-1 adrenergic receptor. Description: Agonist activity at human beta-1 adrenergic receptor expressed in CHO cells assessed as cAMP accumulation relative to R-(-)-isoproterenol. Format: functional, cell-based. An outline of the steps: as §1
Target sequence in this assay (P08588 whole entry, looked up): as the sequence (P08588 whole entry) above
For the compound `C[C@H](CNc1ccc(-c2csc(C(=O)O)n2)cc1)NC[C@H](O)c1cccc(Cl)c1`, the Emax (usually the greatest response seen or fitted, relative to the assay's reference) amounted to 19%.

`C[C@H](CNc1cccc(-c2nc(C(=O)O)co2)c1)NC[C@H](O)c1cccc(Cl)c1`: the Emax amounted to 30%.

In the case of `C[C@H](CNc1ccc(-c2nc(C(=O)O)cs2)cc1)NC[C@H](O)c1cccc(Cl)c1`, the Emax amounted to 21%.

Regarding `C[C@H](CNc1ccc(-c2nc(C(=O)O)co2)cc1)NC[C@H](O)c1cccc(Cl)c1`, the maximum response (Emax) was 23%.

As to `C[C@H](CNc1cccc(-c2csc(C(=O)O)n2)c1)NC[C@H](O)c1cccc(Cl)c1`, the Emax turned out to be 20%.

With `C[C@H](CNc1ccc(-c2sccc2C(=O)O)cc1)NC[C@H](O)c1cccc(Cl)c1`, the maximum response (Emax) was 14%.

For a further experiment, the target named is T3, Beta-3 adrenergic receptor (Homo sapiens, UniProt P13945). Description: Agonist activity at human beta-3 adrenergic receptor expressed in CHO cells assessed as cAMP accumulation. Type of experiment: functional, cell-based. An outline of the steps: as §1
Target sequence in this assay (P13945 whole entry): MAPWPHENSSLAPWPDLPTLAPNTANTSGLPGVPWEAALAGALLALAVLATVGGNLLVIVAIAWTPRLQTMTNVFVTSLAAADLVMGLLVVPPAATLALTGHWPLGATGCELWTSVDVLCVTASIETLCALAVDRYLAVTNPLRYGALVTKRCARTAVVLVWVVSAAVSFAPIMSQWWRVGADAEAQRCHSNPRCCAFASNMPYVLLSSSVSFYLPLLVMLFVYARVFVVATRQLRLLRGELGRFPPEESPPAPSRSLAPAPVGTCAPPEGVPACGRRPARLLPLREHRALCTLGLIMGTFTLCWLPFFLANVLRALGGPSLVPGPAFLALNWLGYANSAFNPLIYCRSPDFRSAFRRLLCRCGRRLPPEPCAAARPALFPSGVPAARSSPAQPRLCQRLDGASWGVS
Take `C[C@H](CNc1ccc(-c2csc(C(=O)O)n2)cc1)NC[C@H](O)c1cccc(Cl)c1`: the EC50 was 1.58 nM.

As to `C[C@H](CNc1cccc(-c2nc(C(=O)O)co2)c1)NC[C@H](O)c1cccc(Cl)c1`, the EC50 is 15.8 nM.

On to `C[C@H](CNc1ccc(-c2nc(C(=O)O)cs2)cc1)NC[C@H](O)c1cccc(Cl)c1`, for which the EC50 is 6.31 nM.

On to `C[C@H](CNc1ccc(-c2nc(C(=O)O)co2)cc1)NC[C@H](O)c1cccc(Cl)c1`, for which the EC50 was 15.8 nM.

On to `C[C@H](CNc1cccc(-c2csc(C(=O)O)n2)c1)NC[C@H](O)c1cccc(Cl)c1`, for which the EC50 was 2 nM.

Turning to `C[C@H](CNc1ccc(-c2sccc2C(=O)O)cc1)NC[C@H](O)c1cccc(Cl)c1`, the EC50 is 0.398 nM.

In the next experiment the target is T2, Beta-2 adrenergic receptor. Description: Agonist activity at human beta-2 adrenergic receptor expressed in CHO cells assessed as cAMP accumulation relative to R-(-)-isoproterenol. Format: functional, cell-based. An outline of the steps:
as §1
Target sequence in this assay (P07550 whole entry, looked up): as the sequence (P07550 whole entry) above
`C[C@H](CNc1ccc(-c2csc(C(=O)O)n2)cc1)NC[C@H](O)c1cccc(Cl)c1`: the Emax worked out at 63%.

For `C[C@H](CNc1cccc(-c2nc(C(=O)O)co2)c1)NC[C@H](O)c1cccc(Cl)c1`, the Emax came to 39%.

Consider `C[C@H](CNc1ccc(-c2nc(C(=O)O)cs2)cc1)NC[C@H](O)c1cccc(Cl)c1`, for which the Emax was found to be 41%.

As to `C[C@H](CNc1ccc(-c2nc(C(=O)O)co2)cc1)NC[C@H](O)c1cccc(Cl)c1`, the maximal response (Emax) was determined as 53%.

With `C[C@H](CNc1cccc(-c2csc(C(=O)O)n2)c1)NC[C@H](O)c1cccc(Cl)c1`, the Emax amounted to 76%.

Take `C[C@H](CNc1ccc(-c2sccc2C(=O)O)cc1)NC[C@H](O)c1cccc(Cl)c1`: the maximum response (Emax) amounted to 19%.

A further experiment has as its target T3, Beta-3 adrenergic receptor. Description: Agonist activity at human beta-3 adrenergic receptor expressed in CHO cells assessed as cAMP accumulation relative to R-(-)-isoproterenol. Format: functional, cell-based. An outline of the steps:
as §1
Target sequence in this assay (P13945 whole entry, looked up): as the sequence (P13945 whole entry) above
With `C[C@H](CNc1ccc(-c2csc(C(=O)O)n2)cc1)NC[C@H](O)c1cccc(Cl)c1`, the Emax worked out at 100%.

As for `C[C@H](CNc1cccc(-c2nc(C(=O)O)co2)c1)NC[C@H](O)c1cccc(Cl)c1`, the Emax was 115%.

Consider `C[C@H](CNc1ccc(-c2nc(C(=O)O)cs2)cc1)NC[C@H](O)c1cccc(Cl)c1`, for which the maximum response (Emax) turned out to be 100%.

In the case of `C[C@H](CNc1ccc(-c2nc(C(=O)O)co2)cc1)NC[C@H](O)c1cccc(Cl)c1`, the maximum response (Emax) was 92%.

Take `C[C@H](CNc1cccc(-c2csc(C(=O)O)n2)c1)NC[C@H](O)c1cccc(Cl)c1`: the Emax was determined as 97%.

Take `C[C@H](CNc1ccc(-c2sccc2C(=O)O)cc1)NC[C@H](O)c1cccc(Cl)c1`: the Emax was 96%.
